According to ChEMBL document CHEMBL3124897, “A dynamic G-quadruplex region regulates the HIV-1 long terminal repeat promoter” (J Med Chem, 2013):
Calls of active or inactive are those of the source. No cut-off for these calls is given here.

What was measured:
[1] = tested on: Human immunodeficiency virus 1; assay: Binding affinity to HIV 1 HXB2 G-tract mutant m3'' FL-LTR assessed as effect on LTR G-quadruplex formation by Taq polymerase stop assay
Summary of the method: (§1)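 Primer extension on wild-type or mutant full-length LTR templates in 100 mM K+ with 100 nM ligand. Labelled primer (72 nM) annealed to template (36 nM) in 10 mM lithium cacodylate, pH 7.4. Ligand/KCl incubation 20 min at room temperature, then Taq Gold extension at 47°C for 30 min. Products on 12% denaturing gel, phosphorimaging of stop sites.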

[2] = tested on: Human immunodeficiency virus 1; assay: Binding affinity to HIV 1 HXB2 G-tract mutant m3 FL-LTR assessed as formation of LTR-4 G-quadruplex by Taq polymerase stop assay; summary of the method: as §1
[3] = tested on: Human immunodeficiency virus 1; assay: Inhibition of wild-type HIV 1 HXB2 LTR DNA assessed as reduction in promoter activity at 1.5 to 6 uM after 24 hrs by luciferase assay; parameters: scale not given: the % may be the effect or the level left
Summary of the method: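 HEK 293T cells (5.5×10^4 per well) co-transfected with LTR-driven firefly luciferase (pGL4.10Luc2/LTR) and TK-promoter Renilla luciferase (pGL4.74), 200 ng each. Treated with ligand at 1.5–6.0 µM. Firefly signal normalized to Renilla. n = 3, mean ± s.d., Student's t-test.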

[4] = Cytotoxicity against human TZM-bl cells at 0.1 to 6 uM after 48 hrs; type: cell-based
Summary of the method: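 TZM-bl cells (2×10^4 per well) grown overnight, then exposed to compound in DMSO carrier at 37°C. Viability read after 48 h with Cell Titer Blue reagent.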

[5] = tested on: Human immunodeficiency virus 1; assay: Binding affinity to HIV 1 HXB2 G-tract mutant m2 FL-LTR assessed as formation of LTR-2 G-quadruplex by Taq polymerase stop assay; summary of the method: as §1
[6] = tested on: Human immunodeficiency virus 1; assay: Binding affinity to HIV 1 HXB2 G-tract mutant m1 FL-LTR assessed as effect on LTR G-quadruplex formation by Taq polymerase stop assay; summary of the method: as §1
[7] = tested on: Human immunodeficiency virus; assay: Binding affinity to HIV 1 HXB2 G-quadruplex LTR-4 DNA assessed as change in melting temperature at 16 uM after 24 hrs by circular dichroism spectropolarimeter analysis in the presence of K+
Summary of the method: (§2)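 Oligonucleotides at 4 µM final in 10 mM lithium cacodylate, pH 7.4, with or without 100 mM KCl. Annealed at 95 °C for 5 min, slowly cooled, measured after 24 h. Ligand added after annealing at 16 µM final. CD melting from 20–95 °C, 1 min equilibration per step. Tm taken from a van't Hoff two-state fit.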

[8] = tested on: Human immunodeficiency virus 1; assay: Antiviral activity against Nef-deficient HIV 1 NL4-3 infected in human TZM-bl cells assessed as inhibition of viral replication at 3 to 6 uM after 48 hrs by luciferase reporter gene assay; type: functional, organism-based
Summary of the method: (§3)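 TZM-bl cells (HIV-1 LTR-luciferase reporter line), 2×10^4 per well, grown overnight. Ligand preincubated with medium and wild-type or Nef-defective NL4-3 virus for 4 h before infection. Virus stocks were made by transfecting HEK 293T with proviral genomes and amplified in MT2 cells. Luciferase read on lysates after 48 h at 37°C. Values relative to DMSO-only infected control, n = 3, ±SEM.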

[9] = tested on: Human immunodeficiency virus 1; assay: Binding affinity to HIV 1 HXB2 G-quadruplex FL-LTR DNA assessed as blocking sites at G-tracts (4 to 2) after 20 mins by Taq polymerase stop assay
Summary of the method: (§4)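 Primer was 5'-32P-labelled (72 nM) and annealed to full-length LTR template (36 nM) in 10 mM lithium cacodylate, pH 7.4. Template was incubated with ligand plus 100 mM KCl for 20 min at room temperature. Extension used Taq Gold polymerase (2 U) at 47°C for 30 min. Reactions were stopped by EtOH precipitation, run on a 12% denaturing gel and read by phosphorimaging as stop sites at G-tracts.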

[10] = tested on: Human immunodeficiency virus 1; assay: Inhibition of wild-type HIV 1 HXB2 LTR DNA assessed as reduction in promoter activity after 24 hrs by GFP reporter assay in the absence of Tat
Summary of the method: (§5)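 HEK 293T cells (2×10^5) transfected with LTR-EGFP plasmid, with or without Tat. Ligand (1.5–6.0 µM) added 4 h after transfection, then incubated overnight. Mean EGFP fluorescence measured by flow cytometry, 30000 events, gated on GFP+ cells with viable morphology. n = 3, mean ± s.d., Student's t-test.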

[11] = tested on: Human immunodeficiency virus 1; assay: Binding affinity to HIV 1 HXB2 G-tract mutant m6' FL-LTR assessed as formation of LTR-2 and LTR-3 G-quadruplex by Taq polymerase stop assay; summary of the method: as §1
[12] = tested on: Human immunodeficiency virus 1; assay: Binding affinity to HIV 1 HXB2 G-quadruplex LTR-3 DNA assessed as change in melting temperature at 16 uM after 24 hrs by circular dichroism spectropolarimeter analysis in the presence of K+; summary of the method: as §2
[13] = tested on: Human immunodeficiency virus 1; assay: Binding affinity to HIV 1 HXB2 G-quadruplex FL-LTR DNA assessed as blocking at G-tracts (6 and 5) after 20 mins by Taq polymerase stop assay; summary of the method: as §4
[14] = tested on: Human immunodeficiency virus 1; assay: Binding affinity to HIV 1 HXB2 G-quadruplex LTR-3 DNA assessed as change in melting temperature at 16 uM after 24 hrs by circular dichroism spectropolarimeter analysis in the absence of K+; summary of the method: as §2
[15] = tested on: Human immunodeficiency virus 1; assay: Binding affinity to HIV 1 HXB2 G-quadruplex LTR-2 DNA assessed as change in melting temperature at 16 uM after 24 hrs by circular dichroism spectropolarimeter analysis in the presence of K+; summary of the method: as §2
[16] = tested on: Human immunodeficiency virus 1; assay: Binding affinity to HIV 1 HXB2 G-quadruplex LTR-FL DNA assessed as change in melting temperature at 16 uM after 24 hrs by circular dichroism spectropolarimeter analysis in the presence of K+; summary of the method: as §2
[17] = tested on: Human immunodeficiency virus 1; assay: Binding affinity to HIV 1 HXB2 G-tract mutant m6 FL-LTR DNA assessed as formation of LTR-2 G-quadruplex by Taq polymerase stop assay; summary of the method: as §1
[18] = tested on: Human immunodeficiency virus 1; assay: Inhibition of HIV 1 HXB2 G-tract mutant m5 LTR DNA assessed as reduction in promoter activity at 1.5 to 6 uM after 24 hrs by luciferase assay
Summary of the method: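 HEK 293T cells (5.5×10^4 per well) transfected with LTR-firefly luciferase vector plus HSV-TK Renilla control vector (200 ng each). Cells treated with ligand at 1.5–6.0 µM. Firefly signal normalized to Renilla and expressed relative to untreated control. n = 3, mean ± s.d., Student's t-test.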

[19] = tested on: Human immunodeficiency virus 1; assay: Binding affinity to HIV 1 HXB2 G-tract mutant m3' FL-LTR assessed as effect on LTR G-quadruplex formation by Taq polymerase stop assay; summary of the method: as §1
[20] = tested on: Human immunodeficiency virus 1; assay: Binding affinity to HIV 1 HXB2 G-tract mutant m5/m4 FL-LTR assessed as formation of LTR G-quadruplex by Taq polymerase stop assay; summary of the method: as §1
[21] = tested on: Human immunodeficiency virus 1; assay: Binding affinity to HIV 1 HXB2 G-quadruplex LTR-2 DNA assessed as change in melting temperature at 16 uM after 24 hrs by circular dichroism spectropolarimeter analysis in the absence of K+; summary of the method: as §2
[22] = tested on: Human immunodeficiency virus 1; assay: Inhibition of wild-type HIV 1 HXB2 LTR DNA assessed as reduction in promoter activity at 6 uM after 24 hrs by GFP reporter assay in the presence of Tat
Summary of the method: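 HEK 293T cells (2×10^5) transfected with pcLTR-EGFP, with Tat present. Ligand (1.5–6.0 µM) added 4 h after transfection and left overnight. Flow cytometry gated on GFP+ cells of viable morphology, 30000 events per sample; mean EGFP fluorescence read. n = 3, mean ± s.d., t-test.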

[23] = tested on: Human immunodeficiency virus 1; assay: Inhibition of wild-type HIV 1 HXB2 LTR DNA assessed as reduction in promoter activity after 24 hrs by GFP reporter assay in the presence of Tat; summary of the method: as §5
[24] = tested on: Human immunodeficiency virus 1; assay: Antiviral activity against wild type HIV 1 NL4-3 infected in human TZM-bl cells assessed as inhibition of viral replication at 3 to 6 uM after 48 hrs by luciferase reporter gene assay; type: functional, organism-based; summary of the method: as §3

| Compound | ΔTm [7] [°C] | inhibition [8] | Activity [9] | ΔTm [12] [°C] | Activity [13] | ΔTm [14] [°C] | ΔTm [15] [°C] | ΔTm [16] [°C] | ΔTm [21] [°C] | inhibition [23] | inhibition [24] | other results |
| --- | --- | --- | --- | --- | --- | --- | --- | --- | --- | --- | --- | --- |
| CN(C)c1ccc(Nc2c3ccc(NC(=O)CCN4CCCC4)cc3nc3cc(NC(=O)CCN4CCCC4)ccc23)cc1 | 54 | Active | inactive | 42.3 | Active | 12.9 | 39.9 | 5.6 | 17.6 | Dose-dependent effect | Active | Activity [1]: inactive; Activity [2]: Active; Activity [3]: 70%; Activity [4]: Non-toxic; Activity [5]: inactive; Activity [6]: inactive; inhibition ([10]; concentration not given here): 30%; Activity [11]: Active; Activity [17]: Active; Activity [18]: inactive; Activity [19]: inactive; Activity [20]: inactive; inhibition [22]: 50% |
| C[n+]1ccc(-c2c3nc(c(-c4cc[n+](C)cc4)c4ccc([nH]4)c(-c4cc[n+](C)cc4)c4ccc([nH]4)c(-c4cc[n+](C)cc4)c4nc2C=C4)C=C3)cc1 | 43.9 |  | inactive | 38 | Active | 22.9 | 33.4 | 4.5 | 12.4 |  |  |  |
| O=C1c2ccc3c4ccc5c6c(ccc(c7ccc(c2c37)C(=O)N1CCN1CCCCC1)c64)C(=O)N(CCN1CCCCC1)C5=O | 55.8 |  |  | 16.4 |  | 15 | 31.1 | 8.8 | 13.8 |  |  |  |
| C[n+]1ccccc1-c1c2nc(c(-c3cccc[n+]3C)c3ccc([nH]3)c(-c3cccc[n+]3C)c3ccc([nH]3)c(-c3cccc[n+]3C)c3nc1C=C3)C=C2 |  | inactive |  |  |  |  |  |  |  | inactive | inactive | inhibition [10]: inactive |
